Measurements published in the array DNA melting data of Ke et al. (doi:10.1101/2024.01.08.574731).

Tests used:
[1] = melting temperature; fluorescence melt of hairpins on a sequencing array, two-state fit, raised by 9.35 °C to match UV melts; settings: sodium 0.088 M
Procedure, shortened: (§1)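 On a sequenced MiSeq flow cell, library hairpins with annealed Cy3 and quencher oligos were imaged for Cy3 fluorescence in 2.5 °C steps up to 60 °C, in 50 mM Na-HEPES pH 8.0, 25 mM NaCl. Normalisation used pre-quench Cy3 and control constructs. Bootstrapped two-state fits gave melting temperature and folding enthalpy, combined by inverse variance across four replicates and with fitted temperatures raised by 9.35 °C to match UV melts.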

[2] = folding enthalpy; higher = less favourable; fluorescence melt of hairpins on a sequencing array, two-state fit; settings: sodium 0.088 M
Procedure, shortened: as §1

Sequence | Tm [1] | folding enthalpy [2]
GCTTTGCGAAAGCATAGC (((.(((....))).))) | 53.2 °C | -47.2 kcal/mol
GTGTCCGAAAGGAGACAC ((((((....)))..))) | 50.7 °C | -21.7 kcal/mol
GGGCCAGCGAAAGCTCCC (((..(((....)))))) | 40.3 °C | -14.5 kcal/mol
GATCGGAGACCGATC ((((((...)))))) | 56.7 °C | -30.9 kcal/mol
GAATCAGGAAACCGATTC (((((.(....).))))) | 37.8 °C | -26.3 kcal/mol
GATCACTCCTGTGATC ((((((....)))))) | 59.7 °C | -33.9 kcal/mol
GCCTCCGAAAGGAATGGC ((((((....)))..))) | 49.9 °C | -23 kcal/mol
GATCCAGCTTTGGATC ((((((....)))))) | 51.5 °C | -32.1 kcal/mol
GTTATTGGAAACAATGAC ((.((((....)))).)) | 36.9 °C | -32.5 kcal/mol
GACCGGGGAAACCCGATC ((.((((....)))).)) | 44 °C | -19.9 kcal/mol
GTTTTGGCGAAAGCCAAC (((..(((....)))))) | 38.6 °C | -8.06 kcal/mol
CGAATCGGAAACGATCG (((.(((....)))))) | 45.6 °C | -32.4 kcal/mol
GATCATAATATGATC ((((((...)))))) | 46.3 °C | -30.7 kcal/mol
GGGACCGAAAGGTTGCCC ((((((....)))..))) | 37.6 °C | -14.5 kcal/mol
GGAAATCGAAAGATGTCC (((.(((....))).))) | 40.9 °C | -29 kcal/mol
GCGTGCGGAAACGTGCGC (((..((....))..))) | 59.6 °C | -25.6 kcal/mol
GACCACGAAAGTGAGGTC ((((((....)))..))) | 48.3 °C | -22.8 kcal/mol
GCCGGCGAAAGCCGAGGC ((((((....)))..))) | 63.1 °C | -13.4 kcal/mol
GCTGCCCCGAAAGGGAGC (((..(((....)))))) | 55.2 °C | -13.3 kcal/mol
GTAGGTCGAAAGACTTAC (((.(((....))).))) | 47.9 °C | -27.3 kcal/mol
GTATGCGGAAACGTATGC (.((.((....)).)).) | 32.2 °C | -18 kcal/mol
GGATCGCGAAAGCGTTCC (((.(((....))).))) | 57.8 °C | -27.7 kcal/mol
GATCCACCAATGGATC ((((((....)))))) | 48.5 °C | -36.4 kcal/mol

Sequence | Tm [1] | folding enthalpy [2]
GATCAACCCTTGATC ((((((...)))))) | 43.6 °C | -30.4 kcal/mol
GCGATACGAAAGTAACGC (((.(((....))).))) | 57.9 °C | -41.5 kcal/mol
GAGGGGGAAACCCCTC ((((((....)))))) | 65.4 °C | -30 kcal/mol
GACGACGAAAGTCATGTC ((((((....)))..))) | 40.3 °C | -15.2 kcal/mol
GTTCTGCGAAAGCAAAC (((.(((....)))))) | 36.9 °C | -13.5 kcal/mol
GAGCTCGGAAACGAACCC (.(.(((....))).).) | 19.5 °C | -4.42 kcal/mol
GATCGTAGGACGATC ((((((...)))))) | 54.7 °C | -44.2 kcal/mol
GTCAGTGCGAAAGCAGAC (((..(((....)))))) | 39.6 °C | -14.4 kcal/mol
GCCTGGAAACAGGC (((((....))))) | 63.4 °C | -27.1 kcal/mol
GGGACAGGAAACTGTTCC ((.((((....)))).)) | 51.4 °C | -36.8 kcal/mol
GGATAACGAAAGTTCTCC (((.(((....))).))) | 41.3 °C | -32.7 kcal/mol
GGGGTACGAAAGTAACCC (((.(((....))).))) | 60.9 °C | -34.1 kcal/mol
GGACACGGAAACATGTCC (((((.(....).))))) | 44 °C | -33 kcal/mol
GACTGACGAAAGTCTGTC (((.(((....))).))) | 54.9 °C | -36.7 kcal/mol
GGCTAAGGAAACTCAGCC ((((.((....)).)))) | 38.1 °C | -27.3 kcal/mol
GATCGCGGAAACGCGGTC ((.((((....)))).)) | 62.8 °C | -22.8 kcal/mol
GACCGGGGAAACCTGGTC ((((.((....)).)))) | 55.4 °C | -39.3 kcal/mol
GTGTACCGAAAGGTGCAC (((.(((....))).))) | 65.2 °C | -34.1 kcal/mol
GGCCGAACGAAAGTTGCC (((..(((....)))))) | 38.9 °C | -23.5 kcal/mol
GATCTCTAAGGAGATC ((((((....)))))) | 53.8 °C | -34.9 kcal/mol
GGCTCACCGAAAGGTGCC (((..(((....)))))) | 39.6 °C | -10.9 kcal/mol
GACGACGAAAGTCCAGTC ((((((....)))..))) | 36.2 °C | -21.5 kcal/mol
GCAACCTCGAAAGAGTGC (((..(((....)))))) | 36.9 °C | -21.7 kcal/mol

Sequence | Tm [1] | folding enthalpy [2]
GGAGCCTCGAAAGAGTCC (((..(((....)))))) | 25.9 °C | -9.23 kcal/mol
GCAGCCGGAAACGGCTAC (.(((((....))))).) | 45.9 °C | -11.3 kcal/mol
GGAATCCGAAAGGAATCC (((.(((....))).))) | 48.7 °C | -31.2 kcal/mol
GTACACGAAAGTGATAC ((((((....))).))) | 40.1 °C | -17.1 kcal/mol
GCTGGGCGAAAGCGGAGC (((..((....))..))) | 44.1 °C | -17.2 kcal/mol
GAGCGCGCGAAAGCGCTC (((..(((....)))))) | 64.6 °C | -12.4 kcal/mol
GCAGACGAAAGTCGGTGC ((((((....)))..))) | 50.2 °C | -19.3 kcal/mol
GCACCAACGAAAGTTTGC (((..(((....)))))) | 27.9 °C | -13.5 kcal/mol
GTTCACCGAAAGGTTAAC (((.(((....))).))) | 42.3 °C | -26.4 kcal/mol
GATCCTGTGCAGGATC ((((((....)))))) | 55 °C | -43.2 kcal/mol
GTATCAGGAAACTGGTAC (((.(((....))).))) | 43.5 °C | -29.5 kcal/mol
GAAACAGAAATGTTTC ((((((....)))))) | 45.9 °C | -28.5 kcal/mol
GTATGCGAAAGCAGCTAC ((((((....)))..))) | 32.8 °C | -13.4 kcal/mol
GCCATACGAAAGTAGGC (((.(((....)))))) | 52.6 °C | -28.4 kcal/mol
GCTAAGCGAAAGCTGAGC (((.(((....))).))) | 56.1 °C | -42.3 kcal/mol
GATCAGCTTTCTGATC ((((((....)))))) | 50.5 °C | -35 kcal/mol
GCGTGCGTACGC ((((....)))) | 64.8 °C | -13.7 kcal/mol
GGAAGGGGAAACCTTTCC ((((.((....)).)))) | 43.3 °C | -23.4 kcal/mol
GTTGACCGAAAGGTTAAC (((.(((....))).))) | 53.1 °C | -33.7 kcal/mol
GCATAACGAAAGTTCTGC (((.(((....))).))) | 45.6 °C | -35.4 kcal/mol
GCGACAGGTCGC ((((....)))) | 56.2 °C | -27.1 kcal/mol
GATCTGGCTCAGATC ((((((...)))))) | 49.1 °C | -35.5 kcal/mol
GAGTTCGGAAACGGACTC ((((.((....)).)))) | 52 °C | -43.1 kcal/mol

Sequence | Tm [1] | folding enthalpy [2]
GCTTAGACGAAAGTCAGC (((..(((....)))))) | 41.6 °C | -18.2 kcal/mol
GCAACCCCGAAAGGGTGC (((..(((....)))))) | 55.8 °C | -19.2 kcal/mol
GCATCCGAAAGGATCTGC ((((((....)))..))) | 46.5 °C | -17.1 kcal/mol
GACCGCGAAAGCGAAGTC ((((((....)))..))) | 47.4 °C | -16.9 kcal/mol
CGCGGAATAATCCGCG ((((((....)))))) | 67.7 °C | -34.7 kcal/mol
GATCTCTCCCGAGATC ((((((....)))))) | 52.1 °C | -41.2 kcal/mol
GTGTCTGGAAACAGACGC (.(((((....))))).) | 54.7 °C | -33.4 kcal/mol
GCGATATCGAAAGATCGC (((..(((....)))))) | 50.1 °C | -30.7 kcal/mol
GGGAACCCGAAAGGGCCC (((..(((....)))))) | 45.9 °C | -15.4 kcal/mol
GACTGCACGAAAGTGGTC (((..(((....)))))) | 35.3 °C | -13.9 kcal/mol
GTAGTCGAAAGACATTAC ((((((....)))..))) | 23.5 °C | -9.35 kcal/mol
GGTGCAGGAAACTACACC ((((.((....)).)))) | 43.4 °C | -32.1 kcal/mol
GCAGAAGGAAACCTCTGC (((((.(....).))))) | 45.2 °C | -28.2 kcal/mol
GGTGGGGGAAACCCCATC (.(((((....))))).) | 51.3 °C | -24.2 kcal/mol
GTTGTCCGAAAGGAAAC (((.(((....)))))) | 37.8 °C | -20.4 kcal/mol
GATCACGAATGTGATC ((((((....)))))) | 67.7 °C | -37.5 kcal/mol
GGTTACGAAAGTAGCACC ((((((....)))..))) | 31.7 °C | -14.5 kcal/mol
GAAAAGGGAAACCTTTCC (.(((((....))))).) | 27.7 °C | -13.9 kcal/mol
GTCGAAGGAAACTTCAAC ((.((((....)))).)) | 26.9 °C | -12.4 kcal/mol
GTAGCGTCGAAAGACTAC (((..(((....)))))) | 24.7 °C | -9.24 kcal/mol
GATCAAGACTTTGATC ((((((....)))))) | 51.7 °C | -35 kcal/mol
GATTGCCGAAAGGCGATC (((.(((....))).))) | 61.9 °C | -28.4 kcal/mol
GATCAGAGACCTGATC ((((((....)))))) | 45.6 °C | -34.6 kcal/mol
